2 molecules from ChEMBL document CHEMBL4819012, “Discovery of novel 2-aryl-3-sulfonamido-pyridines (HoAns) as microtubule polymerization inhibitors with potent antitumor activities” (Eur J Med Chem, 2021) can be followed below.

In assay [1] the test system is RKO. The assay is described as follows: Induction of apoptosis in human RKO cells assessed as increase in Bax expression at 0.5 to 1 uM measured after 24 hrs by western blot assay. In kind it is functional, cell-based. The settings on record: dose 0.5-1 µM. The essentials:
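RKO or SW620 cells at 4×10^5–5×10^5 per well treated with 0.5 and 1 µM for 24 h; lysed in SDS loading buffer, boiled, SDS-PAGE, PVDF transfer; probed with anti-Bax or anti-cleaved PARP (1:1000) overnight at 4 °C, HRP secondary, ECL detection; β-actin control.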

The species named for a further assay is Sus scrofa. The assay is described as follows: Inhibition of pig tubulin polymerization at 10 uM measured every minute for 60 mins by microplate reader method. Summed up:
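Kit assay with porcine tubulin (>97% pure) at 4 mg/mL in PIPES 80 mM, MgCl2 2 mM, EGTA 0.5 mM, pH 6.9, with GTP. Compound at 10 μM final (from 100 μM working solution) preincubated 5 min at 37 °C in a prewarmed plate before cold tubulin mix is added. A340 read every minute for 60 min at 37 °C.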

For assay [2], the system named is SW-620. The assay is described as follows: Antitumour activity against human SW-620 cells xenografted in Athymic nude mouse assessed as decrease in tumour growth at 25 mg/kg per two days, po measured after 20 days. More on the design: scale not given: the % may be the effect or the level left. The conditions noted are these: time 20 day. The format is functional. The essentials:
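Nude mice inoculated s.c. in right armpit with 5×10^6 SW620 cells in 125 µL PBS; at about 100 mm³ randomized, n = 6. Dosed orally 25 mg/kg every 2 days for 20 days in DMSO:corn oil 1:9. Tumour volume (L×W²/2) and body weight measured every 2 days; inhibition from final tumour weight vs vehicle.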
In general terms: In xenograft studies the graft and the host belong to different species.

In assay [3] the test system is PANC-1. The assay is described as follows: Induction of cell cycle arrest in human PANC-1 cells assessed as accumulation of cells in G2 phase at 1 uM measured after 24 hrs by PI staining based flow cytometry method (reference value: 3.63%). The format is functional. (Flow cytometry measures light scatter and fluorescence of single cells or particles in a stream.)
The subject of assay [4] is RKO. The assay is described as follows: Induction of apoptosis in human RKO cells assessed as early apoptotic cells at 1 uM measured after 24 hrs by PI/Annexin V staining based flow cytometry assay (reference value: 2.58%). In kind it is functional.
Assay [5] concerns SW-620. The assay is described as follows: Induction of apoptosis in human SW-620 cells assessed as necrotic cells at 1 uM measured after 24 hrs by PI/Annexin V staining based flow cytometry assay (reference value: 0.03%). In kind it is functional.
In assay [6] the test system is SW-620. The assay is described as follows: Induction of cell cycle arrest in human SW-620 cells assessed as accumulation of cells in G1 phase at 1 uM measured after 24 hrs by PI staining based flow cytometry method (reference value: 40.06%). In kind it is functional.
The subject of assay [7] is RKO. The assay is described as follows: Induction of cell cycle arrest in human RKO cells assessed as accumulation of cells in G1 phase at 1 uM measured after 24 hrs by PI staining based flow cytometry method (reference value: 39.54%). The format is functional.
The next assay has as its system HUVEC. The assay is described as follows: Cytotoxicity against human HUVEC cells assessed as inhibition of cell proliferation measured after 24 hrs by MTS assay. The format is cell-based. Summed up:
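HUVECs exposed to graded concentrations for 24 h; viability read by MTS assay; IC50 reported as mean ± SD.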
Background: Tetrazolium assays rely on reduction of a dye to a coloured formazan, in cell work by metabolically active cells.

Assay [8] can be described thus: Antiproliferative activity against human HCCLM3 cells assessed as cell viability measured after 72 hrs by MTS method. The conditions noted are these: HCCLM3, 72 h. The format is functional, cell-based. The essentials: (§1)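 Log-phase cells plated at 5×10^3–6×10^3 per well for 24 h, then given graded compound concentrations in fresh medium for 72 h, five replicate wells. Medium replaced with medium containing 10% MTS, 30 min or more at 37 °C in dark; OD 490 nm read. IC50 by nonlinear regression; mean ± SD of at least three experiments.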

Assay [9] has as its system SW-620. The assay is described as follows: Induction of cell cycle arrest in human SW-620 cells assessed as accumulation of cells in G2 phase at 1 uM measured after 24 hrs by PI staining based flow cytometry method (reference value: 13.83%). The format is functional.
Another assay deals with SGC-7901. The assay is described as follows: Antiproliferative activity against human SGC-7901 cells assessed as cell viability measured after 72 hrs by MTS method. In kind it is functional, cell-based. The settings on record: SGC-7901, 72 h. Summed up: as §1
In assay [10] the test system is SW-620. The assay is described as follows: Induction of apoptosis in human SW-620 cells assessed as viable cells at 1 uM measured after 24 hrs by PI/Annexin V staining based flow cytometry assay (reference value: 93.89%). In kind it is functional. The conditions noted are these: read-out: Activity.
For another assay, the system named is BT-474. The assay is described as follows: Antiproliferative activity against human BT-474 cells assessed as cell viability measured after 72 hrs by MTS method. In kind it is functional, cell-based. The settings on record: BT-474, 72 h. The essentials: as §1
The target of another assay is Tubulin (Homo sapiens) (UniProt P68371+Q9H4B7+P0DPH7+P68366+Q13509+Q71U36+P04350+Q3ZCM7+P07437+P68363+Q9BQE3+Q6PEY2+Q13885+Q9BVA1+Q9BUF5). The assay is described as follows: Inhibition of tubulin polymerization in human RKO cells assessed as morphology changed to fusiform at 1 uM measured 24 hrs by DAPI staining based immunoflourescence assay. The format is cell-based. The conditions noted are these: in the assay text read “changed to round from fusiform” for “changed to fusiform”. Summed up: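 RKO cells on coverslips (2.5×10^5 per well) incubated overnight, then treated for 24 h at 0.5 or 1 μM, DMSO, or 1 μM comparators. Fixed in cold methanol 10 min, permeabilized with 0.25% Triton X-100, blocked in 1% BSA at 4 °C overnight. Stained with anti-β-tubulin (1:100, 2 h RT) and Alexa Fluor 594 secondary (1:500, 1 h), nuclei with DAPI; imaged by fluorescence microscopy.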

For assay [11], the target named is Tubulin beta (Homo sapiens) (UniProt P68371+Q9H4B7+Q13509+P04350+Q3ZCM7+P07437+Q13885+Q9BVA1+Q9BUF5+A6NNZ2). The assay is described as follows: Inhibition of N,N'-Ethylenebis(iodoacetamide) binding to beta tubulin in human SW-620 cells preincubated for 2 hrs followed by addition of EBI and measured after 2 hrs by western blot assay. The format is cell-based. The settings on record: dose 10-40 µM. The essentials:
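SW620 cells (5×10^5 per well) pretreated for 2 h with 10, 20 or 40 μM of test agent or DMSO, then given 100 μM EBI for 2 h. Lysed in SDS loading buffer. β-tubulin and β-tubulin–EBI adduct bands resolved by western blot probed with anti-β-tubulin.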

Assay [12] concerns RKO. The assay is described as follows: Induction of apoptosis in human RKO cells assessed as viable cells at 0.5 uM measured after 24 hrs by PI/Annexin V staining based flow cytometry assay (reference value: 96.6%). The format is functional. The settings on record: read-out: Activity.
Assay [13] deals with PANC-1. The assay is described as follows: Induction of cell cycle arrest in human PANC-1 cells assessed as accumulation of cells in G1 phase at 0.5 uM measured after 24 hrs by PI staining based flow cytometry method (reference value: 31.35%). In kind it is functional.
In assay [14] the test system is RKO. The assay is described as follows: Antiproliferative activity against human RKO cells assessed as inhibition of cell proliferation measured after 24 hrs by crystal violet staining based colony-formation assay. The format is functional. The conditions noted are these: dose 0.125-1 µM. Summed up:
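RKO or SW620 cells plated at 1000 cells/well overnight, exposed to 0.125–1 µM for 24 h, then grown 10 days in fresh medium. Colonies fixed in methanol 15 min, stained with 0.1% crystal violet 30 min, photographed; colonies of more than 50 cells counted.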

In general, IC50 refers to the concentration at which inhibition is half-maximal.

Activity calls are given as the source filed them. No cut-off for these calls is given here.

On to `COc1ccc(S(=O)(=O)Nc2cccnc2Nc2ccc(O)cc2)cc1` [ABT-751], for which the outcome in the assay with RKO [1] was Active. In addition, the inhibition entry in the assay listed under Sus scrofa and on Tubulin (Homo sapiens) was “Active” in each case. The Activity stood at 49.3% in the assay with SW-620 [2]; 64.83% in the assay with PANC-1 [3]; 10.16% with RKO [4]; 0.07% in the assay on SW-620 [5]; 37.86% in the assay with SW-620 [6]; 0.98% in the assay on RKO [7]. In addition, the Activity in the assay on SW-620 [9] was found to be 17.69%. For the same molecule, the IC50 with HUVEC came to 9.2 µM; in assay [8] it was 0.671 µM; in the assay on SGC-7901 it was 0.738 µM; in the assay on BT-474 it was 8.39 µM. The viability at 1 µM in the assay on SW-620 [10] worked out at 85.6%.

On to `COc1ccc(S(=O)(=O)Nc2cccnc2-c2ccc(C#N)c(F)c2)cc1`, for which the result in the assay on RKO [1] was Active. For the same molecule, the inhibition result in the assay filed under Sus scrofa and on Tubulin (Homo sapiens) was “Active” in each case. Further, the Activity was 53.6% with SW-620 [2]; 28.01% with PANC-1 [3]; 36.65% in the assay on RKO [4]; 34.22% in the assay with PANC-1 [13]; 0.09% in the assay on SW-620 [5]; 8.05% in the assay on SW-620 [6]. Also, the Activity in the assay with RKO [7] is 8.75%; in the assay with SW-620 [9], 76.28%; in the assay with RKO [14] it was “Dose-Dependent Effect”. For the same molecule, in [11], the inhibition entry was “Dose-Dependent Effect”. The viability at 0.5 µM in the assay with RKO [12] was found to be 74.5%. In addition, the IC50 with HUVEC amounted to 8.9 µM; in assay [8] it was 0.963 µM; in the assay with SGC-7901, 0.617 µM; in the assay on BT-474, 1.19 µM. Moreover, in the assay with SW-620 [10], the viability at 1 µM amounted to 87.3%.
